IDE cell inh: inhibitors of human insulin-degrading enzyme in cells; 320,000 compounds, 0.41% hits; HEK cells, FAbetaB cleavage, fluorescence polarization; inhibition, % at 5.59 µM; AID 434962; P14735;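 active = percent inhibition above the average of all tested compounds plus 3 SD, set per screening campaign, cut at about 16% in these data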;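 also: IDE supplied by intact live HEK cells; FP after avidin binding of uncleaved biotin substrate so inhibition keeps polarization high; 0% = DMSO wells and 100% = 60 µM reference IDE inhibitor Ii1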
Target sequence (P14735 whole entry, looked up): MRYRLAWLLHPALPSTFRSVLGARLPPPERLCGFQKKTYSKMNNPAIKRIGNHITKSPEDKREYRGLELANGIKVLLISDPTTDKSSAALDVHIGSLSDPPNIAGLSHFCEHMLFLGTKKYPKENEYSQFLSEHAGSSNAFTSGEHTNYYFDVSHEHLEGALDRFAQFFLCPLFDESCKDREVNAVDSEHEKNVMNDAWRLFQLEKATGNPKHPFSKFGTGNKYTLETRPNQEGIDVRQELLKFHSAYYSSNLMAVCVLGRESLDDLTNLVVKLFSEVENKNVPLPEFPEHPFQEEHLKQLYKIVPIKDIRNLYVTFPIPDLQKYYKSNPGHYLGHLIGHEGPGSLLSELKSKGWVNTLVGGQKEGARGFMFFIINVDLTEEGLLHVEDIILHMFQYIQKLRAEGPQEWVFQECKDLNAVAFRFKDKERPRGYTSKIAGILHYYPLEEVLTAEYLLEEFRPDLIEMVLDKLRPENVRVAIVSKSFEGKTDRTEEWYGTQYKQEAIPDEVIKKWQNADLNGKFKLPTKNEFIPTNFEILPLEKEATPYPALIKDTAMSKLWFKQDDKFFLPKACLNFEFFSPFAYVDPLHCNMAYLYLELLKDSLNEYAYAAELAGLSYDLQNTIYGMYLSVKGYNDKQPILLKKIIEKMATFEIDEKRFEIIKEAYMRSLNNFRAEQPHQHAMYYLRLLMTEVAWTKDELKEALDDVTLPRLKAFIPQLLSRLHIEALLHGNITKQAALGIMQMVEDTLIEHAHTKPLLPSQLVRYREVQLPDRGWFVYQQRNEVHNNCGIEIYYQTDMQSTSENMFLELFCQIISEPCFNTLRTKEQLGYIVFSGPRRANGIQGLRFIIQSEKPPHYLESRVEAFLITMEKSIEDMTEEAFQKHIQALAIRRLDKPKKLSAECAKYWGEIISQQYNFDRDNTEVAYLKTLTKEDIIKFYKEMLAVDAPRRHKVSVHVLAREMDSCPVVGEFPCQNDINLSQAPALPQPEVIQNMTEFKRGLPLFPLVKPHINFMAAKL
IDE act: activators of human insulin-degrading enzyme in cells. P14735. activation, % at 5.96 µM. HEK cells, FAbeta-B cleavage, fluorescence polarization; 0% vehicle, 100% cell-free pure enzyme wells. 340,000 compounds, 0.073% hits;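 active = activation above the mean of all tested compounds plus 3 SD, set per screening campaign, cut at about 17% in these data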
TPT1 inhibitor: blocks Candida albicans tRNA 2'-phosphotransferase. 300,000 compounds, 0.81% hits. inhibition, % at 5 µM. AID 1962. recombinant caTPT1, FP RNA substrate dephosphorylation;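 active = inhibition above the mean of all tested compounds plus 3 SD, set per screening campaign, cut at about 24% in these data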;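 also: plate controls were DMSO alone for no effect and ferristatin control at 100 nM for full effect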
CSN inh: inhibitors of human CSN-mediated cullin deneddylation; Purified CSN, SCF-Nedd8-OG deneddylation, fluorescence polarization; inhibition, % at 12.5 µM; 360,000 compounds, 0.38% hits;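 active = pattern-corrected inhibition above about 35%, with an unprinted fluorescence ratio check between 0.5 and 1.5, limit read from the data, passing the limit was not always enough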;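 also: 0% = enzyme with substrate and 100% = substrate without enzyme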
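assay system = purified human Csn5 enzyme expressed in HEK293T cells | amount = 0.24 nM enzyme | buffer or medium = Tris/NaCl/DTT buffer, pH 7.5 | reagent = 10 nM SCFSkp2-Nedd8OG | compound = one concentration, 12.5 µM, 0.25% DMSO | times = 90 min reaction at room temperature | signal = FP | read-out basis = % inhibition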
HNF4A DNA FP: change in binding of human HNF4 alpha to DNA; P41235; HNF4a-FITC DNA binding, fluorescence polarization, 1 h; activity change, % at 10 µM; 360,000 compounds, 0.3% hits; AID 1224865; in the data active = activity change above about 30%, passing the limit was not always enough
TbMetRS inhib: blocks T. brucei methionyl-tRNA synthetase activity | purified T. brucei MetRS, ATP depletion, Kinase-Glo luminescence | inhibition, % at 11.9 µM | 360,000 compounds, 0.4% hits | AID 624268;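 active = inhibition above a per-plate cutoff of the control wells' mean inhibition plus 3 SD, cut at about 5.5% in these data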;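 also: 0% = DMSO wells median and 100% = median of wells with control inhibitor compound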
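Material: T. brucei methionyl-tRNA synthetase, purified; reagent: substrates ATP, L-methionine and bulk Escherichia coli tRNA; dosing: 11.9 µM single point; timing: 15 min plus 2 h at 25 °C; detection: luminescence of leftover ATP; evaluation: % inhibition; control set: DMSO-only wells as low control; replicates: singlicate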
TPT1 inh confirm: TPT1 (C. albicans) inhibition, confirmation. inhibition, % at 5 µM. recombinant caTPT1, fluorescence polarization, RNase T1 coupled. shares compounds with TPT1 inhibitor. AID 2149. 2,400 compounds, 74% hits;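 active = inhibition above the primary screen limit, the mean inhibition of all tested compounds plus 3 SD, cut at about 25% in these data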
RNase T1 inh: RNase T1 inhibition in TPT1 counter-screen. 2,400 compounds, 83% hits. RNase T1 cleavage, fluorescence polarization, 1536-well. inhibition, % at 5 µM. shares compounds with TPT1 inhibitor;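 active = inhibition above the solvent-only control well mean plus 3 SD, limit set per screening run, cut at about 23% in these data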;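 also: plate controls were DMSO wells with enzyme for no effect and wells without RNase T1 for full effect; inhibitors block cleavage so intact labeled substrate keeps polarization high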
Numbers without * were called inactive; . = no result given. Most compounds without a hit are left out; they make up all but 1.7% or so of the library.

SMILES | IDE cell inh | IDE act | TPT1 inhibitor | CSN inh | HNF4A DNA FP | TbMetRS inhib | TPT1 inh confirm | RNase T1 inh
O=c1[nH]c(=O)n(CCC2=CCCCC2)c(O)c1C=NCCCn1ccnc1 | 2 | -5 | 16 | 4 | 5 | 0 | . | .
CCc1ccc(OCC(=O)N2CCN(Cc3ccc4c(c3)OCO4)CC2)cc1 | -6 | 0 | -1 | 4 | 3 | 0 | . | .
O=C1NC(=O)N(c2ccc3c(c2)OCO3)C(=O)/C1=C/c1cccs1 | 6 | -1 | 4 | 4 | -3 | -1 | . | .
NS(=O)(=O)c1ccc(N=Cc2c(O)n(C3CCCCC3)c(=O)n(C3CCCCC3)c2=O)cc1 | 3 | 6 | 44* | 23 | 6 | 0 | 19 | 25*
COC(=O)C1=C(c2ccc(-c3ccccc3)c(F)c2)C[C@@H]2CC[C@H]1N2C(=O)N1CCc2cc(OC)c(OC)cc2C1 | 3 | 3 | . | 0 | 1 | 0 | . | .
CN1C(=O)C(=Cc2ccc(N3CCOCC3)o2)C(=O)N(C)C1=S | 0 | -7 | 57* | 176 | 87* | 0 | 114* | 118*
Cc1cc(/C=C2\C(=O)NC(=O)N(Cc3ccccc3)C2=O)c(C)n1-c1ccc(Cl)c(C(=O)O)c1 | 9 | 1 | 16 | 57 | -45 | 0 | . | .
C/C=C1/C[C@@H](C)[C@](O)(CO)C(=O)OCC2=CCN3CC[C@@H](OC1=O)[C@@H]23 | 3 | -2 | -1 | -3 | -3 | 0 | . | .
Cc1ccc(C(=O)NC(O)C(Cl)(Cl)Cl)cc1 (centres undefined) | 6 | 3 | 1 | -3 | 0 | -1 | . | .
O=C1NC(=S)N(c2ccc(Cl)cc2)C(=O)/C1=C/N1CCN(C(=O)c2ccco2)CC1 | 4 | -3 | 39* | 43* | 16 | 1 | 29* | 41*
Cc1ccc(N2C(=O)NC(=O)/C(=C\c3ccoc3)C2=O)cc1 | 20* | -32 | 133* | 58* | 19 | -1 | 27* | 37*
CCC(C)N1C(=O)/C(=C\c2ccc(N3CCCCCC3)cc2)C(=O)NC1=S (centres undefined) | 4 | 7 | 25* | 24 | 8 | -1 | 37* | 58*
CCOC(=O)c1c(/N=C/c2c(O)n(-c3ccccc3F)c(=S)[nH]c2=O)sc2c1CCCC2 | -1 | -3 | 38* | 23 | -5 | -1 | 86* | 96*
COc1cc(N2CCOCC2)ccc1/C=C1\C(=O)NC(=O)N(Cc2ccc3c(c2)OCO3)C1=O | 7 | 3 | 27* | 18 | -53 | 0 | 46* | 65*
O=c1[nH]c(=O)n(-c2ccc(Cl)cc2)c(O)c1C=Nc1ccc(S(=O)(=O)Nc2nccs2)cc1 | 7 | -5 | 31* | 12 | 4 | 0 | 37* | 52*
O=c1c2ccccc2nc(/C=C/c2ccccc2O)n1-c1ccccc1O | 13 | -8 | 25* | 26 | 11 | -1 | 37* | 48*
O=C1NC(=O)C(CCc2ccncc2)(Cc2ccc([N+](=O)[O-])cc2)C(=O)N1 | 8 | 4 | 28* | 2 | 3 | 1 | 2 | 4
Cn1c(O)c(Cc2cccc(Cl)c2Cl)c(=O)n(C)c1=O | 2 | 0 | -3 | 0 | -1 | 0 | . | .
CCOP(=O)(OCC)C(NC(=O)c1ccc(Cl)cc1)=C(Cl)Cl | 2 | 0 | 49* | 0 | -1 | -2 | 0 | 5
O=c1cccc2n1CC1CC2CN(c2ncnc3c2cnn3-c2ccc(Cl)cc2)C1 (centres undefined) | 3 | 4 | -4 | -4 | 6 | -1 | . | .
O=C(O)Cn1cc(/C=C2\C(=O)NC(=O)N(c3ccc(Cl)cc3)C2=O)c2ccccc21 | 6 | -5 | 40* | -4 | -3 | 0 | 42* | 53*
CN(Cc1cccc(-c2ccncc2)c1)C(=O)Oc1ccccc1Cc1ccccc1 | . | . | . | 3 | -1 | 0 | . | .
C=CCn1cc(C=C2C(=O)NC(=O)NC2=O)c2ccccc21 | 5 | -1 | 25* | 6 | 1 | -2 | 40* | 52*
Cc1ccc(C2=NCC(=O)Nc3ccc(Br)cc32)cc1 | -2 | 2 | -2 | -1 | 5 | 1 | . | .
O=C(CN1CCN(C(=O)COc2cccc(F)c2)CC1)Nc1ccc(Cl)c(C(F)(F)F)c1 | -1 | -4 | . | -3 | -2 | 0 | . | .
SMILES | IDE cell inh | IDE act | TPT1 inhibitor | CSN inh | HNF4A DNA FP | TbMetRS inhib | TPT1 inh confirm | RNase T1 inh
CCCCCn1c(NC(=O)c2ccco2)c(C(=O)OCC)c2nc3ccccc3nc21 | -4 | 0 | 36* | 30 | 10 | 2 | 31* | 43*
COc1cc2cc(C(=O)N3CC(COS(C)(=O)=O)c4ccc(O)cc43)[nH]c2c(OC)c1OC (centres undefined) | . | -2 | . | 2 | -1 | 0 | . | .
N[C@H](CO)Cc1ccccc1 | . | 2 | . | 4 | 0 | 0 | . | .
CCN(CC)c1ccc(N=Cc2c(O)n(CCc3ccc(OC)c(OC)c3)c(=O)[nH]c2=O)cc1 | 0 | 5 | 43* | -2 | 12 | -2 | 80* | 93*
CN1C(=O)/C(=C/c2ccc(Cl)s2)C(=O)NC1=S | 4 | -12 | 8 | 10 | 3 | 0 | . | .
CN1CCN(c2ccc(/C=C3\C(=O)NC(=S)N(c4cccc(Br)c4)C3=O)o2)CC1 | 2 | -36 | 132* | 139 | 128 | 1 | 152* | 142*
COC(=O)c1ccccc1N=Cc1c(O)[nH]c(=O)[nH]c1=O | -5 | -1 | 0 | -1 | 3 | -1 | . | .
Cc1cc(/C=C2\C(=O)NC(=O)N(Cc3ccco3)C2=O)c(C)n1-c1ccc(O)cc1 | 0 | -1 | 20 | 49 | -12 | 0 | . | .
Cc1ccc(N2C(=O)NC(=O)/C(=C\C=C\c3ccco3)C2=O)cc1 | 14 | -18 | 43* | 34 | 9 | 2 | 34* | 54*
CN1C(=O)/C(=C/c2ccc(N3CCCCCC3)o2)C(=O)NC1=S | 14 | -40 | 167* | 154 | 158 | 0 | 145* | 138*
CCCCN1C(=O)/C(=C/c2ccc(N3CCCCCC3)cc2)C(=O)NC1=S | 0 | . | 36* | . | . | . | 33* | 43*
COc1ccc(CC(C)NC2CCCCCC2)cc1 (centres undefined) | 6 | 4 | -5 | -2 | 1 | -1 | . | .
CCC(=NCc1cc(OC)cc(OC)c1)c1c(O)[nH]c(=O)[nH]c1=O | 9 | 3 | -3 | 6 | -1 | 0 | . | .
C[C@@H]1CN([C@@H](C)CO)C(=O)CCCn2nncc2CO[C@@H]1CN(C)C(=O)Oc1ccccc1 | . | . | . | -5 | -3 | -1 | . | .
CCN(CC)c1ccc(N=Cc2c(O)n(-c3cc(OC)ccc3OC)c(=O)[nH]c2=O)cc1 | 2 | -7 | 93* | 21 | 13 | 0 | 76* | 88*
CC(C)(C)C(=O)N1Cc2cc(N3CCCCC3)ccc2-n2nncc2C1 | . | . | . | 3 | 4 | -1 | . | .
COc1ccc(C2SCC(=O)Nc3c2c(C)nn3-c2ccccc2)cc1OC (centres undefined) | 1 | -2 | -4 | 0 | 2 | 0 | . | .
